Active and inactive are the calls of the source. The calls are words filed in the database; no cut-off is given here. Where only a bound is given, the exact number is not on record here.

The results in this text go back to ChEMBL document CHEMBL1143148, “Influence of heterocyclic and oxime-containing farnesol analogs on quorum sensing and pathogenicity in Candida albicans” (Bioorg Med Chem, 2008).

Data set [1] relates to Candida albicans. Nature of the data set: Effect on quorum sensing in Candida albicans assessed as inhibition of germ tube formation. Format: functional, organism-based. An outline of the steps: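 Undifferentiated C. albicans cells inoculated to a final 1–2 × 10⁷ cells/ml in 2.5 mM N-acetyl glucosamine buffered to pH 7. Incubated 4 h at 37 °C with shaking at 200 rpm. Percentage of cells forming germ tubes then scored and inhibition relative to untreated cells taken. Triplicate readings.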

For data set [2], the system named is Candida albicans. Briefly: Effect on rate of cell growth in Candida albicans at > 100 uM. The class given is functional, organism-based.
The next data set concerns Mus musculus. Briefly: Toxicity against ip dosed mouse after 14 days. Format: organism-based. The conditions noted are these: in vivo, 336 h.
Data set [3] has as its system Candida albicans. Nature of the data set: Protection against Candida albicans A72 infected mouse model of disseminated candidiasis assessed as mortality at 20 mM, ip. Format: functional, organism-based. An outline of the steps:
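Mice inoculated by tail vein with C. albicans A72 at 5 × 10⁶ or 2 × 10⁶ cells, 15 per group. Each got 1 ml IP of a 20 mM analog solution in 0.5% Tween 80 in saline, or a vehicle control injection. Mortality followed over time.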

Data set [4] relates to Candida albicans. Nature of the data set: Enhancement of pathogen virulence in Candida albicans A72 infected mouse model of disseminated candidiasis assessed as mortality at 20 mM, ip after 60 hrs of infection relative to control. Format: functional, organism-based. Summed up:
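Mice inoculated by tail vein with C. albicans A72 at 5 · 10⁶ or 2 · 10⁶ cells, 45 mice per inoculum, split into 3 groups of 15. Each group received IP 1 ml of either 0.5% Tween 80 in saline (control) or a 20 mM analog solution in 0.5% Tween 80 in sterile nonpyrogenic saline. Mortality was followed over time.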

The term IC50 denotes the midpoint of a concentration-inhibition curve. On to `CC(C)=CCC/C(C)=C/CC/C(C)=C/CO` [FARNESOL], for which, in the data set on Candida albicans [1], the IC50 worked out at 1 µM. Also, in the data set with Candida albicans [2], the result was inactive. In the data set with Mus musculus, the Activity result is on record as “Non-toxic”.
In the same order, the values of `CCCCCCCCCc1nnn[nH]1` are 3 µM, “inactive” and “Non-toxic”.
Take `CO/N=C/C=C(\C)CC/C=C(\C)CCC=C(C)C`: in the data set on Candida albicans [1], the IC50 is no less than 100 µM. The result with Candida albicans [2] was inactive.
The like results for `CC(C)=CCC/C(C)=C/Cc1nnn[nH]1` were, in that order, greater than 50 µM and “inactive”.
In the case of `CC(C)=CCC/C(C)=C/CSc1nc[nH]n1`, the result with Candida albicans [3] was inactive. Moreover, the IC50 in the data set on Candida albicans [1] was 1 µM. Also, in the data set with Mus musculus, the Activity entry was “Non-toxic”.
On to `CC(C)=CCC/C(C)=C/CCc1nnn[nH]1`, for which the outcome in the data set on Candida albicans [4] was Active. The result in the data set on Candida albicans [3] and with Candida albicans [2] was inactive. In the data set on Candida albicans [1], the IC50 is 7 µM. Further, in the data set with Mus musculus, the Activity result was “Non-toxic”.
`CC(C)=CCC/C(C)=C/CSc1nn[nH]n1`: in the data set with Candida albicans [1], the IC50 is greater than 50 µM.
With `CC(C)=CCC/C(C)=C/CC/C(C)=C/C=N/O`, the IC50 with Candida albicans [1] turned out to be 5 µM. The outcome in the data set with Candida albicans [2] was inactive. Also, in the data set on Mus musculus, the Activity result is recorded as “Toxic”.
As to `CC(C)=CCC/C(C)=C/CSc1ncc[nH]1`, the IC50 with Candida albicans [1] was greater than 50 µM.
Regarding `CC(C)=CCC/C(C)=C/CCc1c[nH]nn1`, the IC50 with Candida albicans [1] was determined as 1 µM.
The same measure, in the same setting: the figure for `CC(C)=CCC/C(C)=C/CSc1c[nH]nn1` is 3 µM.
With `C(=C\c1nn[nH]n1)/c1ccccc1`, the IC50 in the data set with Candida albicans [1] was 10 µM. Besides, the result with Candida albicans [2] was inactive.
The like results for `CC(C)=C/C=C/C(C)=C/C=C/C(C)=C/C=N/O` were, in that order, 10 µM and “inactive”.
